From ChEMBL document CHEMBL2331424, “Synthesis and biological evaluation of novel neuroprotective agents for paraquat-induced apoptosis in human neuronal SH-SY5Y cells” (2013)

Experiments:
[1] = Neuroprotective activity in human SH-SY5Y cells assessed as cell viability after paraquat-induced toxicity at 10 uM incubated for 2 hrs prior to paraquat challenge measured after 24 hrs by MTT assay (reference value: 62.05 +/- 0.47%)
[2] = test system: SH-SY5Y; test: Neuroprotective activity in human SH-SY5Y cells assessed as decrease in paraquat-induced proteolytic cleavage of procaspase-3 incubated for 4 hrs prior to paraquat challenge measured after 24 hrs by Western blotting analysis; assay type: functional, cell-based
In short: (§1)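 SH-SY5Y in DMEM/F12 with 10% FBS pre-incubated with compound (0.1-10 μM, 4 h), then paraquat 250 μM. Western blot for caspase-3 and caspase-9 cleavage, Bax, Bcl-2, SOD or GPx, with GAPDH as loading control. HRP secondary antibodies and ECL detection, bands quantified. ≥3 independent experiments in duplicate; ANOVA with Dunnett's test.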

[3] = test system: SH-SY5Y; test: Neuroprotective activity in human SH-SY5Y cells assessed as decrease in paraquat-induced proteolytic cleavage of procaspase-9 incubated for 4 hrs prior to paraquat challenge measured after 24 hrs by Western blotting analysis; assay type: functional, cell-based
In short: as §1

[4] = Neuroprotective activity in paraquat-stimulated human SH-SY5Y cells assessed as upregulation of Bcl2 expression incubated for 4 hrs prior to paraquat challenge measured after 24 hrs by Western blotting analysis; assay type: functional, cell-based
In short: as §1

[5] = Neuroprotective activity in paraquat-stimulated human SH-SY5Y cells assessed as downregulation of Bax expression incubated for 4 hrs prior to paraquat challenge measured after 24 hrs by Western blotting analysis; assay type: functional, cell-based
In short: as §1

[6] = Neuroprotective activity in paraquat-stimulated human SH-SY5Y cells assessed as upregulation of GPx expression incubated for 4 hrs prior to paraquat challenge measured after 24 hrs by Western blotting analysis; assay type: functional, cell-based
In short: as §1

[7] = Neuroprotective activity in paraquat-stimulated human SH-SY5Y cells assessed as upregulation of SOD expression incubated for 4 hrs prior to paraquat challenge measured after 24 hrs by Western blotting analysis; assay type: functional, cell-based
In short: as §1

[8] = test system: SH-SY5Y; test: Neuroprotective activity in human SH-SY5Y cells assessed as decrease in paraquat-induced intracellular ROS level incubated for 4 hrs prior to paraquat challenge measured after 2 hrs by fluorescence microscopic analysis
[9] = test system: SH-SY5Y; test: Neuroprotective activity in human SH-SY5Y cells assessed as decrease in paraquat-induced nuclear morphological changes incubated for 4 hrs prior to paraquat challenge measured after 24 hrs by Hoechst 33342 staining-based fluorescence microscopic analysis
[10] = target: T1, Prostaglandin G/H synthase 2 (Homo sapiens) (UniProt P35354); test: Ratio of resveratrol IC50 to compound IC50 for inhibition of prostaglandin H-2 synthase (unknown origin)
T1 sequence (whole entry): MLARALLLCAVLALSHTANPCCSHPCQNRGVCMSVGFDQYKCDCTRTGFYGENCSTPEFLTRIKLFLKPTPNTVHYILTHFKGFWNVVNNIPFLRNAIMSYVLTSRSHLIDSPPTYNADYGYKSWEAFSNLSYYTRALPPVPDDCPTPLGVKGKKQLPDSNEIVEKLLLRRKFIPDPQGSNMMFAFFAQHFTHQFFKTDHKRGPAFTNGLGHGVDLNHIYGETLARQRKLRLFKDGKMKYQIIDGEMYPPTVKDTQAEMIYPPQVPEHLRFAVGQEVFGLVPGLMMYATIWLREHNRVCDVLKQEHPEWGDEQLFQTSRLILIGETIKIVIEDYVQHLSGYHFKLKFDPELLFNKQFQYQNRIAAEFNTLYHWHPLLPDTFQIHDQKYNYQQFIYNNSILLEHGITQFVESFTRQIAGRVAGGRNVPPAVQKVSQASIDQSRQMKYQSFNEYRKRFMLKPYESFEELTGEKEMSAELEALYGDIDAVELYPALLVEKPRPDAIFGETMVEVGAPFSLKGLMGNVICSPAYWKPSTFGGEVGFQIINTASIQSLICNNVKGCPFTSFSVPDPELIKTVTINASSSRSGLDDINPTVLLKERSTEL

SMILES | viability at 10 µM [1] | further results
C=C1c2cc(OC)cc(OC)c2[C@@H](c2ccc(OC)cc2)[C@@H]1c1cc(OC)cc(OC)c1 | 58.2% | 
COc1ccc(C2C(c3cc(OC)cc(OC)c3)=Cc3cc(OC)cc(OC)c32)cc1 (configuration not stated) | 58.6% | 
Oc1ccc([C@@H]2c3c(O)cc(O)cc3[C@H]3[C@H](c4ccc(O)cc4)c4c(O)cc(O)cc4[C@@H]23)cc1 (racemic) [PALLIDOL] | 72.4% | 
COc1ccc(/C=C2\c3cc(OC)cc(OC)c3[C@@H](c3ccccc3)[C@@H]2c2cc(OC)cc(OC)c2)cc1 | 65.3% | 
Oc1ccc(CC2=C(c3cc(O)cc(O)c3)C(c3ccc(O)cc3)c3c(O)cc(O)cc32)cc1 (configuration not stated) | 89.6% | Activity [2]: Dose-dependent effect; Activity [3]: Dose-dependent effect; Activity [4]: Dose-dependent effect; Activity [5]: Dose-dependent effect; Activity [6]: Dose-dependent effect; Activity [7]: Dose-dependent effect; Activity [8]: Dose-dependent effect; Activity [9]: Dose-dependent effect
COc1ccc(/C=C2/c3cc(OC)cc(OC)c3[C@@H](c3ccccc3)[C@@H]2c2cc(OC)cc(OC)c2)cc1 | 64% | 
COc1ccc(CSC2c3cc(OC)cc(OC)c3[C@@H](c3ccc(OC)cc3)[C@@H]2c2cc(OC)cc(OC)c2)cc1 (some centres not stated) | 65.2% | 
COc1ccc(/C=C2/c3cc(OC)cc(OC)c3[C@@H](c3ccc(OC)cc3)[C@@H]2c2cc(OC)cc(OC)c2)cc1 | 62.4% | 
Oc1ccc([C@@H]2c3c(O)cc(O)cc3[C@H]3[C@H](c4ccccc4)c4c(O)cc(O)cc4[C@@H]23)cc1 | 77.2% | 
Oc1ccc([C@H]2Oc3cc(O)cc4c3[C@@H]2c2cc(O)cc3c2[C@@H](c2cc(O)cc5c2[C@@H]4[C@H](c2ccc(O)cc2)O5)[C@H](c2ccc(O)cc2)O3)cc1 |  | Ratio IC50 [10]: 3
COc1ccc([C@@H]2c3c(OC)cc(OC)cc3[C@H]3[C@H](c4ccc(OC)cc4)c4c(OC)cc(OC)cc4[C@@H]23)cc1 | 63.6% | 
O=C1c2cc(O)cc(O)c2[C@@H](c2ccccc2)[C@@H]1c1cc(O)cc(O)c1 | 65% | 
Oc1ccc(CC2=C(c3cc(O)cc(O)c3)C(c3ccccc3)c3c(O)cc(O)cc32)cc1 (configuration not stated) | 82.9% | 
COc1ccc(/C=C2\c3cc(OC)cc(OC)c3[C@@H](c3ccc(OC)cc3)[C@@H]2c2cc(OC)cc(OC)c2)cc1 | 63.6% | 
COc1ccc([C@@H]2c3c(OC)cc(OC)cc3C(O)[C@H]2c2cc(OC)cc(OC)c2)cc1 (relative stereo) | 59% | 
COc1ccc(CSC2c3cc(OC)cc(OC)c3[C@@H](c3ccccc3)[C@@H]2c2cc(OC)cc(OC)c2)cc1 (some centres not stated) | 60.6% | 
O=C1c2cc(O)cc(O)c2[C@@H](c2ccc(O)cc2)[C@@H]1c1cc(O)cc(O)c1 [ISOPAUCIFLORAL F] | 58.5% | 
COc1cc(OC)cc([C@@H]2C(O)c3cc(OC)cc(OC)c3[C@H]2c2ccccc2)c1 (relative stereo) | 63.9% | 
COc1cc(OC)cc([C@@H]2C(=O)c3cc(OC)cc(OC)c3[C@H]2c2ccccc2)c1 (single isomer, unassigned) | 65% | 
COc1ccc([C@@H]2c3c(OC)cc(OC)cc3C(=O)[C@H]2c2cc(OC)cc(OC)c2)cc1 (relative stereo) | 59.9% | 
COc1ccc(C2C(c3cc(OC)cc(OC)c3)=C(C)c3cc(OC)cc(OC)c32)cc1 (configuration not stated) | 55.8% | 
COc1ccc(CC2=C(c3cc(OC)cc(OC)c3)[C@@H](c3ccc(OC)cc3)c3c(OC)cc(OC)cc32)cc1 | 61.4% | 
Oc1ccc(/C=C2/c3cc(O)cc(O)c3[C@@H](c3ccc(O)cc3)[C@@H]2c2cc(O)cc(O)c2)cc1 (racemic) | 57.9% | 
Oc1ccc(/C=C/c2cc(O)cc(O)c2)cc1 [RESVERATROL] | 66.3% | 
